Compound activity: PubChem, several laboratories
LANA-H2B inh: blocks KSHV LANA binding to histone H2A/H2B; hit rate 0.6% among 320,000; inhibition, % (concentration not given with the values); Q9QR71; cell-free LANA-H2A/H2B peptide, fluorescence polarization; in the data active = inhibition mostly above about 10%, no sharp cut-off; inactive = mostly below about 6.7%
T cell modulator: modulates CD8 T cell binding to vesicles; 2C CD8+ T cell-vesicle binding, flow cytometry; hits give low values; response (vesicle binding), % at 7 µM; hit rate 0.068% among 330,000; AID 2052;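 active = response, share of CD8 T cells binding vesicles, and their 90th percentile fluorescence all below set limits, cut at about 80% in these data, passing the limit was not always enough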;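 also: values below 100% mean blocked vesicle binding to the CD8+ T cells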
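Incubation: binding step 1.5 h, 37 °C, antibody labelling 20 min, ice; system: murine 2C transgenic CD8+ T lymphocytes; technique: cytometric PE anti-B7-1 and Alexa647 anti-CD8 signals after 1% paraformaldehyde fixation; also added: QL9-charged Drosophila Ld/ICAM-1/B7-1 vesicles; control set: naked versus QL9-loaded vesicles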
DSG3 Ab inh: inhibitors of pemphigus antibody binding to human desmoglein-3. hit rate 0.48% among 310,000. binding (percent of control), % at 10 µM. DSG3-coupled beads, scFv-anti-DSG3-GFP binding, flow cytometry; hits give low values. P32926. AID 588358;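 active = binding more than 3 SD below its plate's average and above zero; inconclusive = below that plate limit but binding exactly zero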;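 also: hits lower antibody fragment binding to DSG3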
GASC-1 inh: inhibitors of human GASC-1 (JMJD2C) demethylase; inhibition, % at 2.35 µM; hit rate 0.069% among 330,000; Q9H3R0; GST-JMJD2C(1-420) H3K9me3 demethylation, DELFIA europium;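 active = more than half of a compound's replicate wells show inhibition beyond 50%, single wells judged on their own value; inconclusive = some, but no more than half, of replicates pass 50% inhibition; inactive = no replicate passes 50% inhibition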;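 also: signal counts dimethyl H3K9 product captured on neutravidin plate; 0% = median of DMSO wells and 100% = 0.3 times that DMSO median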
HDAC3 inh: human HDAC3 inhibition; O15379; recombinant HDAC3, fluorogenic peptide/trypsin coupled, fluorescence; inhibition, % at 8.3 µM; hit rate 0.15% among 320,000; in the data active = inhibition above about 26%, passing the limit was not always enough; inconclusive = no clear call, values can overlap the other calls
Target sequence (O15379 whole entry, looked up): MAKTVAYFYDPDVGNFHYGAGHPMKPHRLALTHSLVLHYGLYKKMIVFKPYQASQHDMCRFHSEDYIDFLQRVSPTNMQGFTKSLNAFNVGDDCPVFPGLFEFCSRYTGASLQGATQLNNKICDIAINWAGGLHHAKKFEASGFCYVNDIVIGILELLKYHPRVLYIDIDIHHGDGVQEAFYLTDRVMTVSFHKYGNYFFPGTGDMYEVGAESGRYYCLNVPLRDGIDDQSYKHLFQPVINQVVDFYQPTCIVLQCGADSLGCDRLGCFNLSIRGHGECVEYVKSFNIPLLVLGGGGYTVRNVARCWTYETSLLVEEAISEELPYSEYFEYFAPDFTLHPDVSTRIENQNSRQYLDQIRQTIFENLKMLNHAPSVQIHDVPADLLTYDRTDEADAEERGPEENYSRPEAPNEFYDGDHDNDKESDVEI
Arr AP2 block: blocks beta-arrestin peptide binding to AP2 adaptin; FITC-arrestin peptide / GST-AP2 beads, flow cytometry; AP2 beta2 appendage carries R879A mutation; inhibition, % at 10 µM; hit rate 0.31% among 340,000; AID 504490;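 active = inhibition above a set limit, near 3 SD of compounds lacking own fluorescence, cut at about 54% in these data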;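 also: plate controls were DMSO wells for no effect and 5 µM unlabelled arrestin peptide for full effect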
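System: GST-tagged AP2 beta2-adaptin appendage (R879A) on 4 µm glutathione beads / Reagent: FITC-arrestin peptide, 50 nM / Detection: HyperCyt-sampled flow cytometry, FL1 channel, ex 488/em 535 nm / Timing: 12 min plus 1 h, RT / Buffer or medium: PBS plus Tween 20 (0.05%) and BSA (0.1%)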
Active calls of the source: *; i = inactive; ? = inconclusive; . = no result shown; + = active, no number; ! = repeats disagree. In the library only some 1.6% were active in any assay of this set; here they are far more common.

SMILES	LANA-H2B inh	T cell modulator	DSG3 Ab inh	GASC-1 inh	HDAC3 inh	Arr AP2 block
CCOc1cc(/C=N/NC(=O)c2cccnc2)ccc1OCC(=O)N(C)C	3	233	78*	6	5	36
CCOC(=O)N1CCN(C(=O)c2cc3c(=O)n4cccc(C)c4nc3s2)CC1	-2	466	103	-6	-21	11
Cn1c(OCc2ccco2)nc2c1c(=O)n(Cc1ccc(Cl)c(Cl)c1)c(=O)n2C	-2	257	98	19	12	81*
COc1cccc(CNC(=O)c2ccc(NC(=O)CC3SC(N4CCCC4)=NC3=O)cc2)c1 (stereo not drawn)	39*	456	98	5	5	3
Cc1ccc(CNC(=O)CN(c2ccc(C(C)C)cc2)S(=O)(=O)c2c(C)noc2C)cc1	-6	315	103	9	0	-16
CC(C)NC(=O)c1ccc(NC(=O)CC2SC(N3CCCC3)=NC2=O)cc1 (stereo not drawn)	+	599	.	0	-6	.
O=C(N/N=C/c1cccn1-c1ccc([N+](=O)[O-])cc1)c1cccnc1	4	588	99	3	-8	-1
Cc1ccccc1-c1nc2cc(NC(=O)C3CC3)ccc2o1	3	705	114	-9	-39	-8
COc1ccc(-c2csc(NC(=O)c3cc(C)on3)c2C#N)cc1OC	0	236	79*	4	7	4
CC1CCN(C(=O)COC(=O)/C=C/c2ccc([N+](=O)[O-])cc2)CC1	0	582	118	-1	0	14
O=C(N/N=C/C=C/c1ccc2c(c1)OCO2)c1ccc([N+](=O)[O-])cc1	2	450	88	-2	0	-5
COc1cccc(/C=N/NC(=O)CC(=O)NCCc2ccccc2)c1OC	1	260	.	6	-15	4
COc1ccc(NC(=O)NS(=O)(=O)c2ccc(C)cc2)cn1	68*	152	100	1	1	11
O=C(C1=C[C@H](c2ccc(C(F)(F)F)cc2)C[C@H](OCc2ccc(CO)cc2)O1)N1CCCCCCC1	0	424	105	-1	?	36
Cn1c(N)c(C(=O)COC(=O)c2ccc(-c3ccccc3)cc2)c(=O)n(C)c1=O	2	812	119	-7	17	13
CC1(C)CNC(=O)CC(C)(C)N1	43*	202	102	3	0	0
CC(C)(C)OC(=O)N[C@@H](Cc1ccccc1)c1nnc(S(=O)(=O)Cc2ccccc2)o1	0	356	.	4	76*	.
CCc1cc(=O)oc2cc(C)cc(OCC(=O)N3CCC(C(=O)NC(C)C)(c4ccccc4)CC3)c12	2	341	99	7	-14	19
C=CCN1C(=O)/C(=C/c2ccsc2)SC1=S	-6	104	77	-1	12	7
CCOc1ccc(CCn2c(-c3ccco3)nc3ccccc3c2=O)cc1OCC	11*	265	102	5	4	3
COc1ccc(Br)c(C(=O)N(C)CC(=O)Nc2ccc(N3CCOCC3)cc2)c1	.	403	103	11	.	-6
Nc1nnc(SC2CC(=O)N(c3ccccc3)C2=O)s1 (stereo not drawn)	0	120	92	57*	-3	-3
O=C(NCCc1ccc(C(F)(F)F)cc1)C1CCC(=O)N(CCc2cccc(F)c2)C1 (stereo not drawn)	0	269	99	6	15	-11
CC(C)(C)NS(=O)(=O)c1ccc(NC(=O)c2cc(-c3ccccc3)nc3ccccc23)cc1	3	645	65*	-26	1	11
O=C(CSc1nc(-c2ccccc2)nn1C(=O)c1ccccc1)Nc1cccc([N+](=O)[O-])c1	0	401	109	-2	41*	17
SMILES	LANA-H2B inh	T cell modulator	DSG3 Ab inh	GASC-1 inh	HDAC3 inh	Arr AP2 block
CCCCC(C(=O)NC1CCCC1)N(C(=O)c1snc(C(N)=O)c1N)c1ccc(F)cc1 (stereo not drawn)	1	226	108	-2	5	-4
O=C(NCc1n[nH]c(=S)n1-c1cccc(Cl)c1)c1ccc(S(=O)(=O)N2CCCCC2)cc1	10	254	.	84*	5	7
COc1ccc(CC(=O)NC2CCCCCC2)c(OC)c1	4	632	-48*	16	-4	-5
CCc1noc(C)c1C(=O)N(C)CC(=O)Nc1ccccc1C(F)(F)F	6	323	7.5*	33	0	-3
O=C(O)CNC(=O)C1COc2ccccc2O1 (stereo not drawn)	-1	138	100	-5	2	12
CCCCn1nc(C(=O)Nc2cc(C(F)(F)F)ccc2N2CCOCC2)ccc1=O	1	358	100	-11	10	-7
O=C(NCCCN1CCCC1=O)c1cc2ccccc2o1	.	417	97	.	.	3
CN(C(=O)COC(=O)c1c[nH]c2ccccc12)c1ccccc1	.	.	102	.	.	.
CCOC(=O)c1cc(OC(=O)Cc2ccc(OC)c(S(=O)(=O)N3CCOCC3)c2)cc(C(=O)OCC)c1	.	.	98	.	.	.
Cn1nc(-c2ccccn2)nc2c(=O)n(C)c(=O)nc1-2	-3	135	99	54*	.	5
CCOC(=O)c1[nH]c2c(c1-c1ccccc1)C(=O)CC(c1ccc(OCC)cc1)C2 (stereo not drawn)	-4	252	-0.8*	3	-7	6
Cc1cc(NC(=O)C2CCCN2C(=O)Nc2c(C)cccc2C)ccc1-n1cnnn1 (stereo not drawn)	0	182	90	12	-3	8
Cc1[nH][nH]c(=O)c1C(c1c(C)[nH][nH]c1=O)c1cn(Cc2cccc3ccccc23)c2ccccc12	2	150	88	68*	0	23
N=c1nc(-c2ccccc2)ccn1O	-1	i	103	53*	?	-7
COc1cc(OC)cc(-c2oc(=O)c3cc(OC)c(OC)cc3c2C#CCCO)c1	-1	432	102	15	-38	31
CC(OC(=O)CC1CCCCC1)C(=O)Nc1cccc(C#N)c1 (stereo not drawn)	1	672	107	1	4	-8
CSc1ccc(CCNC(=O)CCc2nnc3ccc(N4CCC5(CC4)OCCO5)nn23)cc1	2	310	.	-10	4	4
Cc1ccc(C)c(S(=O)(=O)Nc2ccc3oc(C)c(C(=O)O)c3c2)c1	-5	390	85*	11	-2	-9
Cc1ccc(Cl)c2c1NC(=O)C2=O	3	0.0*	103	0	4	-4
Cc1ccc(-n2nnc3c(=O)n(CC(=O)N4CCCC4)cnc32)cc1	10*	i	98	-4	1	2
